Results reported in ChEMBL document CHEMBL1134091, “Aromatic inhibitors of dehydroquinate synthase: synthesis, evaluation and implications for gallic acid biosynthesis” (Bioorg Med Chem Lett, 2001).

T1: 3-dehydroquinate synthase (Escherichia coli K-12, UniProt P07639)
T1 sequence (P07639 whole entry): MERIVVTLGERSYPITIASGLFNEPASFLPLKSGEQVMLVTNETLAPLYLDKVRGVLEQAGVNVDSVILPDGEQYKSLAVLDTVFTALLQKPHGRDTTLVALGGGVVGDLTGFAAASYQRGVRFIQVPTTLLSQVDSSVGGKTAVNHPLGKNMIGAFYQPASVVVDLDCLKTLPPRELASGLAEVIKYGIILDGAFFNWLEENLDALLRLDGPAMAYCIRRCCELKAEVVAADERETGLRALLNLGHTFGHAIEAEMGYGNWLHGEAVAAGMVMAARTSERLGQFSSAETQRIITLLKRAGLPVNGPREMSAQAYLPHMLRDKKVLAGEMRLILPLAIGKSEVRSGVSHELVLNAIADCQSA

B1: 3-dehydroquinate synthase (Escherichia coli K-12), P07639 (protein)
chain: T1 sequence (P07639 whole entry)

How the values were obtained:
[1] = target: T1, 3-dehydroquinate synthase; test: Inhibition constant for binding to Co2+ form of 3-dehydroquinate synthase (DHQ) purified from Escherichia coli
Summary of the method: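 E. coli DHQ synthase, Co2+ form, purified with […] in all buffers from lysis onward. Assayed at rt in 50 mM MOPS pH 7.5 with […], 10 mM NAD+, 1 unit dehydroquinase, varied DAHP and inhibitor; 0.024 units enzyme added last. A234 increase followed. Ki from Dixon plots, or as half the I50 x-intercept at DAHP = Km ([…]).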

[2] = target: T1, 3-dehydroquinate synthase; test: Inhibition constant for binding to Zn2+ form of 3-dehydroquinate synthase (DHQ) purified from Escherichia coli
Summary of the method: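 E. coli DHQ synthase, Zn2+ form, purified with 75 mM ZnSO4 replacing CoCl2 in all buffers. Assayed at rt in 50 mM MOPS pH 7.5 with […] mM NAD+, 1 unit dehydroquinase, varied DAHP and inhibitor; 0.024 units enzyme added last. A234 increase followed. Ki from Dixon plots, or as half the I50 x-intercept at DAHP = Km ([…]).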

[3] = substrate: Oc1ccccc1O; test: Kinetics expressed as Michaelis-Menten constant against Zn2+ form of 3-dehydroquinate synthase purified from Escherichia coli
Summary of the method: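 Zn2+-form enzyme from E. coli, purified with ZnSO4 replacing CoCl2 in every buffer from cell lysis onward. Coupled assay in 50 mM MOPS pH 7.5 with ZnSO4, NAD+, dehydroquinase (1 unit) and varying DAHP substrate. Equilibrated at rt, then started with 0.024 units synthase. Absorbance increase at 234 nm monitored. Initial rates from linear least-squares fits.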

[4] = substrate: Oc1ccccc1O; test: Kinetics expressed as Michaelis-Menten constant against Co2+ form of 3-dehydroquinate synthase purified from Escherichia coli
Summary of the method: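 Co2+-form enzyme from E. coli, with CoCl2 in all buffers from lysis through purification. Coupled assay in 50 mM MOPS pH 7.5 with CoCl2, NAD+, dehydroquinase (1 unit) and varying DAHP substrate. Equilibrated at rt, then started with 0.024 units synthase. Absorbance rise at 234 nm followed over time. Initial rates taken from linear least-squares fits of progress curves.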

Molecule	Ki [1] [µM]	Ki [2] [µM]	Km [3] [µM]	Km [4] [µM]
O=P(O)(O)CCc1cccc(O)c1O	200	90		
Oc1ccccc1O [CATECHOL]	880	630		
O=C(O)c1cc(O)c(O)c(CCP(=O)(O)O)c1	5	1.7		
O=C(O)c1ccc(O)c(O)c1 [PROTOCATECHUIC ACID]	44	65		
O=C(O)c1cc(O)c(O)c(CP(=O)(O)O)c1	21	0.35		
B1			16	18
